According to the EternaBench riboswitch data:

System: MS2 coat protein
Test: apparent Kd, MS2 coat protein; higher = weaker binding; RNA-MaP array; FMN 200 µM where present
How it was run: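 Designs were transcribed by stalled E. coli RNA polymerase on Illumina sequencing-chip clusters. They were titrated with SNAP-549-labelled MS2 coat protein from 0.7 or 1.5 nM, doubling to 3 µM, in 100 mM Tris-HCl pH 7.5, 80 mM KCl, 4 mM MgCl2, BSA, DTT, yeast tRNA and Tween-20, without and then with constant ligand. The apparent Kd is the median of filtered per-cluster fits after normalisation of green signal to red-channel RNA signal and control-cluster median Fmax.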

[1] = designed as: OFF switch for flavin mononucleotide, no ligand
[2] = ligand present: flavin mononucleotide, designed as: OFF switch for flavin mononucleotide
[3] = designed as: ON switch for flavin mononucleotide, no ligand
[4] = ligand present: flavin mononucleotide, designed as: ON switch for flavin mononucleotide

Sequence | apparent Kd [1] | apparent Kd [2] | apparent Kd [3] | apparent Kd [4]
GUAGAGUAGUGAGGAUAUACGAGCACGAUAGUGCGGCGAUCCAAUAAUACAUGAGGAUCACCCAUGUAGAAGGCACUUCUCUAC | 7.43 nM | 81.2 nM | – | –
CCCGUGUUAGGAUAUACGGCACACCUGCCAGCAGGUGUAUAGUAGAAGGAACAUGAGGAUCACCCAUGUAUAGC | 38.1 nM | 36 nM | – | –
UCUGUUGAAGGAUAUGCGUAAUGAGUUACGGCUCGAGGUCUACAUGAGGAUCACCCAUGUAGAAGGUCAUCAGA | 16.4 nM | 15.9 nM | – | –
AGAUGACAAAGUCAUCUCGCGCAGACAUGAGGAUCACCCAUGUAGGAUAUAUUACUCAAAGAGUAAUAGAAGGACAUGUGUCUU | 33.5 nM | 91.7 nM | – | –
UCCACUGCUGAGAAGGGAUACAUAUGGUUCUAGUCAGGAUAUCGAUACAGUGCAGCAUGAGGACAUGAGGAUCACCCAUGUAUU | – | – | 25.6 nM | 18.6 nM
GUUGUUUCUGAGGAUAUUAUUUUAUUCGAUUGAUAAGAAGGCAGUACAUGAGGAUCACCCAUGUGGGUAGUUUG | 94.2 nM | 172 nM | – | –
AGGCGGGUAGGAUAUGCGUACUUACGGGAAAGCUGAAUGGUACAUGAGGAUCACCCAUGUAGAAGGGCUCUGAA | 18.3 nM | 27 nM | – | –
CCAGGCAGUGUGAGGAUAUCGUGGUCCUUGGAUCACGAGAAGGCACAUGAGGAUCACCCAUGUGAAUAGCUUGG | 22.2 nM | 87.3 nM | – | –
GGACAUCCCACAGGAUAUGCUGGACUUUGUCCAGCAGAAGGGUGAACAUGAGGAUCACCCAUGUAUAGGAUGUCCAUAUUUAAU | – | – | 963 nM | 128 nM
AUAAUGUAAGGAUAUCAGUCGACUAGCCUCGGCUAGUCGACUGAGAAGGUACAUGAGGAUCACCCAUGUGGUUC | 1130 nM | 484 nM | – | –
UGUCGGAGCAGAGGAUAUUACAUGAGGAUCACCCAUGUGGAAAAACCAAGCUGGAAACAGCAAUGUAAGAAGGCUGCUCCGACA | 487 nM | 804 nM | – | –
CUUUUAUAAUAGAAGGUAGACUUUAUGAGGAUCACCCAUGUGUUGGUACUAAGGAUAUGUAGUAACAUGAGGAUCACCCAUGUU | – | – | 25.9 nM | 26.5 nM
CCAAGCUGUGUGAGGAUAUGCUGAACCUUGGUUCAGCAGAAGGCACAUGAGGAUCACCCAUGUGAAAAGCUUGG | 16.2 nM | 56 nM | – | –
AAUAAACUCACAGGAUAUAGCAGAGGUCGCGUGUACUUACAGGCGACGAUGCUAGAAGGGUGACCACAUGAGGAUCACCCAUGU | – | – | 961 nM | 153 nM
CCGGAGACGGGUAGCCUGACAUGAGGAUCACCCAUGUGAUCCUAGGAUAUGGAUCCUAAUUGGAUCCAGAAGGAGGUUGGCUAC | – | – | 1210 nM | 392 nM
GUGGUCAGACAUGAGGAUCACCCAUGUGGAAUAAAUAAGGAACAGGAUAUCUAAUAUAGGAUAUAAGAGAAGGGUUGGUUGGUG | – | – | 81.7 nM | 93.6 nM
GAGUGACAUGAGGAUCACCCAUGUGAGGAUAUCGGACGGACCUUGUUGGCUUCCGCCGCGAGAAGGCACCUCGG | 43.9 nM | 40.2 nM | – | –
GAGCUCAAGCAGAAGGCCGUAUGUCAAUCGACAUGAGGAUCACCCAUGUAUGAGCUCGGCGUCGCGGAGGAUAUGCAGGCUCUA | – | – | 18.6 nM | 6.63 nM
GCAUGACAAAGUCAUGCAAUACGAACAUGAGGAUCACCCAUGUAGGAUAUGCUACUCAAAGAGUAGCAGAAGGACAUGUGCCUU | 36.1 nM | 288 nM | – | –
GUCAGCUCGUGAGGAUAUACAUGUGCUGGAUACAGCACUAAUAGAAUCACAUGAGGAUCACCCAUGUAGAAGGCACGAGCUGAU | 17.6 nM | 39.4 nM | – | –
ACUAGAAGCGUGAAAUAUCACAUGAGGAUCACCCAUGUGACGCAGGAUAUAACAAAAUCAGAAGGUUAGAAGGGUGAGCACGCC | – | – | 26.8 nM | 20.2 nM
UGUCGGAGCAGAGGAUAUAACAUGAGGAUCACCCAUGUAAUAAGAUCAAGCUGGAAACAGCAAUGUUAGAAGGCUGCUCCGACA | 219 nM | 1010 nM | – | –
AUAUCUCUGUAAGGAUAUAGAUGGUGUACGCCUCCGACAUGAGGAUCACCCAUGUUAUAUUUUGUCUAGAAGGUACAGUGUCGG | – | – | 389 nM | 222 nM
UGUAACCGAGGAUAUACAUGAGGAUCACCCAUGUAAUGUAGUAUAGUGUAUGUGAGGUGUAGAAGGUGGGAUGU | 75.6 nM | 71.6 nM | – | –
GUGCAGGUAGGAUAUCCACCGGCAAACAUGAGGAUCACCCAUGUGACGCUCCCUUGUCUUGGAGAAGGGCCGGCAU | 33.1 nM | 27.5 nM | – | –
AGUUAAUAUCGAGGAUAUCUCAUGGAUACAUGAGGAUCACCCAUGUUAAUGGGAGAAGGCGAUAUUAACAGCAUGUUACAUGCA | – | – | 28 nM | 7.38 nM
UAUAUUUUUAUAGGAUAUGGAUAUGAUGCAUAUCCAGAAGGGUGAUUAUAAUAUAAUCUAUACAUGAGGAUCACCCAUGUUUAU | – | – | 242 nM | 72 nM
UUCAUGUGAGGAUAUGCGGCACCAGGCAAGCCUAGUGCUGAGCAGAAGGCACAUGAGGAUCACCCAUGUGCUCC | 29.3 nM | 72.2 nM | – | –

Sequence | apparent Kd [1] | apparent Kd [2] | apparent Kd [3] | apparent Kd [4]
AGCGGAUUGUAGAAGGGUGACAUGAGGAUCACCCAUGUUCAAAUGCGAUUUUCGGUAAUUGAUCCACAGGAUAUACUGUCCGAG | – | – | 976 nM | 427 nM
GUGUACAGAGGAUAUACGGGAGCAUGGAAACAUGCAACCUCACAUGAGGAUCACCCAUGUAGAAGGCUGUACAC | 162 nM | 243 nM | – | –
AUGCCGGGCCGAGGAUAUAAGUCUAGGACAUGAGGAUCACCCAUGUAUGUCUUAGAAGGCGGCCCGGCAAGCCUGUUACAGGCA | – | – | 27.7 nM | 6.6 nM
CCAUGGCUGUAAGGAUAUGUCUGACAAAGUCAGACAGAAGGUACAUGAGGAUCACCCAUGUGAAGAAAACCACAUUUGCCAUGG | 6.68 nM | 8.41 nM | – | –
UGACCAGUCCAGAAGGUGACGUCUGCAACUAGUCAAGGAUAUGGGUUGGUUCACGGUCGGCUACAUGAGGAUCACCCAUGUACC | – | – | 8.26 nM | 5.87 nM
AUUAUACAUGAGGAUCACCCAUGUAAUUAAUCUAGUAAGAUCUAGGAUAUCAGCUCGAAUAGAGCUGAGAAGGAGAUCACAUGU | – | – | 53.6 nM | 20.7 nM
AUUCCCAACCAGAAGGACAUGAGGAUCACCCAUGUAGGAUAUGGGUGGGCGACCCGAACUUGGACGAAAUCGCAAUUCUCACAC | – | – | 57.8 nM | 10.4 nM
UGGACUGGGCAGAAGGGACAUGAGGAUCACCCAUGUCUUGGGCUACUUCAGUCAGGAUAUGCCCAUUAAAUAUCCGUGCAUCAA | 14.9 nM | 73.3 nM | – | –
CGCUACAGCCAGAAGGACAUGAGGAUCACCCAUGUAGGAUAUGGGAGACACAGUCCCGUGUAGAGAAACUACGCUACUGUAGCG | – | – | 679 nM | 464 nM
GGAUACAUACAGAAGGAUAUGAGAACAAAGACAUGAGGAUCACCCAUGUACAAAAGGUGGAACAAUCAGAAGGUCUAAACAACAAA | – | – | 72.2 nM | 61.2 nM
GAUUAACAUGAGGAUCACCCAUGUCGUUAUAUGGGAGGAUAUACGUGGACCGUAGUCCGCGUAGAAGGCCUAAUUG | – | – | 311 nM | 60.3 nM
AUGUUUCAUGUAGGAUAUGCAUACUGUUAGUAUGCAGAAGGACAUGAGGAUCACCCAUGUAUAUUAUCAUUACAUAUCAUACAU | 60.4 nM | 492 nM | – | –
CGCAACUCUGCACAGGUCAACAUGAGGAUCACCCAUGUAUUGAGAAGGAGGAAGAAGAGAGAUUCCUAGGAUAUCAGAGUUGCG | 6.45 nM | 6.74 nM | – | –
AAUAAUAAGGAGGAUAUCGUAUCGGAAACGAUACGAGAAGGUCUAACAUGAGGAUCACCCAUGUUCCUCAAUAA | 40.8 nM | 54.6 nM | – | –
UCAUAUUUACAAGGAUAUCAAUUAUUUAUACAUCCUACAUGAGGAUCACCCAUGUUAAUAUAUUUUGAGAAGGUGUAUUGUCGG | – | – | 32.1 nM | 31.2 nM
UAUUGCGCCGUAAAAUAACACAUGAGGAUCACCCAUGUGACACAGGAUAUGACCAGAUCAGAAAGUCAGAAGGGUGAAAACGGC | – | – | 99.6 nM | 21.6 nM
UCCGCGCGCGUAGGAUAUACAUGAGGAUCACCCAUGUACCCAUAUGGCUUCCUGAAUCUUGCAAUGUAGAAGGACGCCCGUGGG | 35.8 nM | 36.1 nM | – | –
AAUAUGAGCUGGAAUAAAACCUGAACAUGAGGAUCACCCAUGUAGGAUAUCAGCACGAUAAGUGCUGAGAAGGACAACCAGCUC | 14 nM | 14.6 nM | – | –
GCUUGUAGAGGAUAUACAAGGGCCCAAGCGGCGAGAGCCGCACAUGAGGAUCACCCAUGUAGAAGGCUACUAUA | 192 nM | 499 nM | – | –
GUCAGCUCGUGAGGAUAUACAACACUACUUCGGCAGUGUAUUAAGAUCACAUGAGGAUCACCCAUGUAGAAGGCACGAGCUGAU | 14 nM | 228 nM | – | –
AAUAAUAAGGAGGAUAUCGUAUCGGAAACGAUACGAGAAGGCUUAACAUGAGGAUCACCCAUGUUCCUCAAUAA | 31 nM | 74.8 nM | – | –
GGAGCACACAUUCACAUGAGGAUCACCCAUGUCAAAAGACAUGAGGAUAUGGAUCCGAAAAGGAUCCAGAAGGCAUGGUGCUCC | – | – | 483 nM | 25.5 nM
AAAUUACAUGAGGAUCACCCAUGUUUAAAAAAUAUAGGAUAUGUAAAAAAAAAAAAAAAAACAGAAGGGUAAAAAA | – | – | 44.8 nM | 42 nM
CUUCGUAUAGAGGAUAUAGGUUACUUCGGUAUCCUAGAAGGCUGUACAUGAGGAUCACCCAUGUACUUCAGAUC | 11.2 nM | 16.9 nM | – | –
GCACAUGGCAUAGGAUAUAGAACUAUACAUUAUAUAGGUAGUGUCACAACACUAGAAGGAUGAAACAUGAGGAUCACCCAUGUA | – | – | 14.9 nM | 12.2 nM
UUGGACGUCGUUGGAUAUGUAGGAUAUUCCUACAUGAGGAUCACCCAUGUUGACAUGGAAGAAGGACAGAAGGACGAUGUCCAU | – | – | 196 nM | 6.05 nM
CAUAACGGCUGAGGAUAUUGAAUGUGCGUGGACAUGAGGAUCACCCAUGUUCAAGAAGGCAGCAAUUUACUUGGAUCUAUCCGC | 66.2 nM | 217 nM | – | –
